From ChEMBL document CHEMBL1153988 (J Med Chem, 2009)
The source made the active and inactive calls. The rule behind the calls is not given here.

Legend:
Mus musculus [1] = experiment: Anticonvulsant activity in CF1 albino mouse assessed as protection against maximal electroshock-induced seizures at 30 mg/kg, ip after 4 hrs; type: functional, organism-based; parameters: dose 30 mg/kg
In short: (§1)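 Adult male CF no. 1 albino mice (18-25 g). Test compound suspended in 0.5% methylcellulose and given intraperitoneally at 0.01 mL/g body weight. Maximal electroshock challenge at the stated time. Read-out is the number of animals protected over the number tested; neurotoxicity is scored in parallel.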

Mus musculus [2] = experiment: Anticonvulsant activity in CF1 albino mouse assessed as protection against maximal electroshock-induced seizures at 100 mg/kg, ip after 4 hrs; type: functional, organism-based; parameters: dose 100 mg/kg; in short: as §1
Mus musculus [3] = experiment: Anticonvulsant activity in CF1 albino mouse assessed as protection against maximal electroshock-induced seizures at 300 mg/kg, ip after 4 hrs; type: functional, organism-based; parameters: dose 300 mg/kg; in short: as §1
Mus musculus [4] = experiment: Anticonvulsant activity in CF1 albino mouse assessed as protection against scMet-induced seizures at 30 mg/kg, ip after 0.5 hrs; type: functional, organism-based; parameters: dose 30 mg/kg
In short: (§2)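 Adult male CF no. 1 albino mice (18-25 g) dosed intraperitoneally with compound suspended in 0.5% methylcellulose (0.01 mL/g). Convulsant challenge given subcutaneously as a 0.85% pentylenetetrazol solution in 0.9% saline. Read-out is animals protected over animals tested, with neurotoxicity scored in parallel.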

Mus musculus [5] = experiment: Anticonvulsant activity in CF1 albino mouse assessed as protection against scMet-induced seizures at 100 mg/kg, ip after 0.5 hrs; type: functional, organism-based; parameters: dose 100 mg/kg; in short: as §2
Mus musculus [6] = experiment: Anticonvulsant activity in CF1 albino mouse assessed as protection against scMet-induced seizures at 300 mg/kg, ip after 0.5 hrs; type: functional, organism-based; parameters: dose 300 mg/kg; in short: as §2
Mus musculus [7] = experiment: Anticonvulsant activity in CF1 albino mouse assessed as protection against scMet-induced seizures at 30 mg/kg, ip after 4 hrs; type: functional, organism-based; parameters: dose 30 mg/kg; in short: as §2
Mus musculus [8] = experiment: Anticonvulsant activity in CF1 albino mouse assessed as protection against scMet-induced seizures at 100 mg/kg, ip after 4 hrs; type: functional, organism-based; parameters: dose 100 mg/kg; in short: as §2
Mus musculus [9] = experiment: Anticonvulsant activity in CF1 albino mouse assessed as protection against scMet-induced seizures at 300 mg/kg, ip after 4 hrs; type: functional, organism-based; parameters: dose 300 mg/kg; in short: as §2
Mus musculus [10] = experiment: Neurotoxicity in CF1 albino mouse at 300 mg/kg, ip after 0.5 hrs; type: toxicity, organism-based; parameters: dose 300 mg/kg, route intraperitoneal; details: in vivo
In short: (§3)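 Male CF no. 1 albino mice (18-25 g) received a single ip dose as a suspension in 0.5% methylcellulose. The read-out was the number of animals showing neurotoxicity (minimal motor impairment) over the number tested.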

Mus musculus [11] = experiment: Neurotoxicity in CF1 albino mouse at 100 mg/kg, ip after 4 hrs; type: toxicity, organism-based; parameters: dose 100 mg/kg, route intraperitoneal; details: in vivo; in short: as §3
Mus musculus [12] = experiment: Neurotoxicity in CF1 albino mouse at 300 mg/kg, ip after 4 hrs; type: toxicity, organism-based; parameters: dose 300 mg/kg, route intraperitoneal; details: in vivo; in short: as §3
Rattus norvegicus [13] = experiment: Neurotoxicity in albino Sprague-Dawley rat at 50 mg/kg, po; type: toxicity, organism-based; parameters: dose 50 mg/kg, route oral; details: in vivo
In short: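 Neurotoxicity was scored in male Sprague-Dawley albino rats (100-150 g) dosed orally with a suspension in 0.5% methylcellulose. The read-out was the fraction of animals showing neurotoxicity (minimal motor impairment).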

Rattus norvegicus [14] = experiment: Anticonvulsant activity in albino Sprague-Dawley rat assessed as protection against scMet-induced seizures at 50 mg/kg, po after 15 mins; type: functional
In short: (§4)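 Male Sprague-Dawley albino rats (100-150 g) were given the compound orally as a suspension in 0.5% methylcellulose. Seizures were induced by subcutaneous pentylenetetrazol, dissolved in 0.9% saline as a 2.82% solution. The read-out was animals protected over animals tested.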

Rattus norvegicus [15] = experiment: Anticonvulsant activity in albino Sprague-Dawley rat assessed as protection against scMet-induced seizures at 50 mg/kg, po after 30 mins; type: functional; in short: as §4
Rattus norvegicus [16] = experiment: Anticonvulsant activity in albino Sprague-Dawley rat assessed as protection against scMet-induced seizures at 50 mg/kg, po after 1 hr; type: functional; in short: as §4
Rattus norvegicus [17] = experiment: Anticonvulsant activity in albino Sprague-Dawley rat assessed as protection against scMet-induced seizures at 50 mg/kg, po after 2 hrs; type: functional; in short: as §4
Rattus norvegicus [18] = experiment: Anticonvulsant activity in albino Sprague-Dawley rat assessed as protection against scMet-induced seizures at 50 mg/kg, po after 4 hrs; type: functional; in short: as §4
Mus musculus [19] = experiment: Anticonvulsant activity in CF1 albino mouse assessed as protection against maximal electroshock-induced seizures at 30 mg/kg, ip after 0.5 hrs; type: functional, organism-based; parameters: dose 30 mg/kg; in short: as §1
Mus musculus [20] = experiment: Anticonvulsant activity in CF1 albino mouse assessed as protection against maximal electroshock-induced seizures at 100 mg/kg, ip after 0.5 hrs; type: functional, organism-based; parameters: dose 100 mg/kg; in short: as §1
Mus musculus [21] = experiment: Anticonvulsant activity in CF1 albino mouse assessed as protection against maximal electroshock-induced seizures at 300 mg/kg, ip after 0.5 hrs; type: functional, organism-based; parameters: dose 300 mg/kg; in short: as §1
Mus musculus [22] = experiment: Anticonvulsant activity in ip dosed CF1 albino mouse assessed as protection against 32 mA current-induced seizure by 6Hz psychomotor seizure test; type: functional
In short: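 In the 6 Hz psychomotor seizure test, male CF no. 1 albino mice (18-25 g) received the compound ip in 0.5% methylcellulose. Stimulation was at 32 or 44 mA. Doses were varied to give 3-4 points between 0% and 100% protection, and ED50 with 95% confidence interval came from probit analysis.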

Mus musculus [23] = experiment: Neurotoxicity in CF1 albino mouse at 30 mg/kg, ip after 0.5 hrs; type: toxicity, organism-based; parameters: dose 30 mg/kg, route intraperitoneal; details: in vivo; in short: as §3
Mus musculus [24] = experiment: Neurotoxicity in CF1 albino mouse at 30 mg/kg, ip after 4 hrs; type: toxicity, organism-based; parameters: dose 30 mg/kg, route intraperitoneal; details: in vivo; in short: as §3
Rattus norvegicus [25] = experiment: Anticonvulsant activity in albino Sprague-Dawley rat assessed as protection against maximal electroshock-induced seizures at 50 mg/kg, po after 4 hrs; type: functional, organism-based; parameters: dose 50 mg/kg
In short: (§5)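 Adult male Sprague-Dawley albino rats (100-150 g) dosed orally with compound suspended in 0.5% methylcellulose (0.04 mL per 10 g). Maximal electroshock challenge at the stated time. Protection is scored in 25% steps as the fraction of animals protected, with neurotoxicity recorded in parallel.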

Rattus norvegicus [26] = experiment: Anticonvulsant activity in albino Sprague-Dawley rat assessed as protection against maximal electroshock-induced seizures at 50 mg/kg, po after 15 mins; type: functional; in short: as §5
Rattus norvegicus [27] = experiment: Anticonvulsant activity in albino Sprague-Dawley rat assessed as protection against maximal electroshock-induced seizures at 50 mg/kg, po after 30 mins; type: functional; in short: as §5
Rattus norvegicus [28] = experiment: Anticonvulsant activity in albino Sprague-Dawley rat assessed as protection against maximal electroshock-induced seizures at 50 mg/kg, po after 1 hr; type: functional; in short: as §5
Rattus norvegicus [29] = experiment: Anticonvulsant activity in albino Sprague-Dawley rat assessed as protection against maximal electroshock-induced seizures at 50 mg/kg, po after 2 hrs; type: functional; in short: as §5
Mus musculus [30] = experiment: Anticonvulsant activity in ip dosed CF1 albino mouse assessed as protection against scMet-induced seizures; type: functional
In short: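 Adult male CF no. 1 albino mice (18-25 g) dosed ip with compound suspended in 0.5% methylcellulose (0.01 mL/g body weight). Seizures were induced by subcutaneous pentylenetetrazol, given as a 0.85% solution in 0.9% saline. ED50 was found by varying the dose to give 3-4 points between 0% and 100% protection, then probit analysis with 95% confidence intervals.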

Mus musculus [31] = species: Mus musculus; experiment: Protective index, ratio of TD50 for CF1 albino mouse to ED50 for scMet-induced CF1 albino seizure mouse model; type: functional
In short: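 Ratio of TD50 to ED50 (MES or scMet) in male CF no. 1 mice (18-25 g) given ip doses in 0.5% methylcellulose. TD50 comes from minimal motor impairment: the dose was varied until four points lay between no impairment and all animals impaired. Both TD50 and ED50 were derived by probit analysis with 95% confidence intervals.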

Mus musculus [32] = experiment: Anticonvulsant activity in CF1 albino mouse assessed as protection against maximal electroshock-induced seizures at 60 mg/kg, ip; type: functional, organism-based; parameters: dose 60 mg/kg; in short: as §1
Mus musculus [33] = experiment: Anticonvulsant activity in CF1 albino mouse assessed as protection against maximal electroshock-induced seizures at 400 mg/kg, ip; type: functional, organism-based; parameters: dose 400 mg/kg; in short: as §1
Mus musculus [34] = experiment: Anticonvulsant activity in CF1 albino mouse assessed as protection against maximal electroshock-induced seizures at 150 mg/kg, ip after 0.5 hrs; type: functional, organism-based; parameters: dose 150 mg/kg; in short: as §1

Compound | Activity (Mus musculus [1]) | Activity (Mus musculus [2]) | Activity (Mus musculus [3]) | Activity (Mus musculus [4]) | Activity (Mus musculus [5]) | Activity (Mus musculus [6]) | Activity (Mus musculus [7]) | Activity (Mus musculus [8]) | Activity (Mus musculus [9]) | Activity (Mus musculus [10]) | Activity (Mus musculus [11]) | Activity (Mus musculus [12]) | Activity (Rattus norvegicus [13]) | Activity (Rattus norvegicus [15]) | Activity (Rattus norvegicus [16]) | Activity (Rattus norvegicus [17]) | Activity (Rattus norvegicus [18]) | Activity (Mus musculus [19]) | Activity (Mus musculus [20]) | Activity (Mus musculus [21]) | also measured
CNC(=O)C1(F)C(C)(C)C1(C)C | Non-toxic | Non-toxic | Non-toxic | Non-toxic | Toxic | Non-toxic | Non-toxic | Non-toxic | Non-toxic | Toxic | Non-toxic | Non-toxic | 100% | inactive | inactive | inactive | inactive | Non-toxic | Non-toxic | Toxic | Activity (Rattus norvegicus [14]): inactive
CC[C@H](C(N)=O)N1CCCC1=O |  |  |  |  |  |  |  |  |  |  |  |  |  |  |  |  |  |  |  |  | ED50 (Mus musculus [22]): 19 mg/kg
CC1(C)C(C)(C)C1(F)C(=O)O | Non-toxic | Non-toxic | Non-toxic | Non-toxic | Non-toxic | Toxic | Non-toxic | Non-toxic | Non-toxic | Toxic | Non-toxic | Non-toxic | Not Active | inactive | inactive | inactive | inactive | Non-toxic | Non-toxic | Non-toxic | Activity (Mus musculus [23]): Non-toxic; Activity (Mus musculus [24]): Non-toxic; Activity (Rattus norvegicus [25]): inactive; Activity (Rattus norvegicus [26]): inactive; Activity (Rattus norvegicus [27]): inactive; Activity (Rattus norvegicus [28]): inactive; Activity (Rattus norvegicus [29]): inactive
CCCC(F)(CCC)C(N)=O |  |  |  |  |  |  |  |  |  |  |  |  |  |  |  |  |  |  |  |  | ED50 (Mus musculus [30]): 23 mg/kg; PI (Mus musculus [31]): 3.8; Activity (Mus musculus [32]): inactive; Activity (Mus musculus [33]): Active; Activity (Mus musculus [34]): inactive
